The text below walks through data of ChEMBL document CHEMBL1123129, “Hypolipidemic activity of indan-1,3-dione derivatives in rodents” (J Med Chem, 1985).

Assay [1] deals with Rattus norvegicus. The assay is described as follows: Compound was evaluated for the hypolipidemic activity at 20 mg/kg per day orally for 14 days on phospholipids content in rat HDL. In kind it is functional. The following applies: route oral. In short, it runs like this: (§1)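 Male Sprague–Dawley rats (~300 g) were dosed orally each day. Blood was drawn from the abdominal vein. Lipoprotein fractions (chylomicron, VLDL, LDL, HDL) were separated by the Hatch–Lees and Havel methods. Each fraction was assayed for cholesterol, triglyceride (enzymatic kit), neutral lipids, phospholipids and Lowry protein. Values are % of 1% CMC vehicle control, N = 6.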

The target of assay [2] is Acetyl-CoA carboxylase 1 (Mus musculus) (UniProt Q5SWU9). The assay can be described thus: In Vivo effect for the hypolipidemic activity on Acetyl-CoA carboxylase in CF1 mice after 16 days administered orally at a dose of 20 mg/kg. It is filed as functional, organism-based. Set-up: dose 20 mg/kg. An outline of the steps: (§2)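 CF1 male mice are dosed orally at 10–60 mg/kg per day for 16 days, with 1% CMC as the control vehicle. Liver is homogenized at 10% in 0.25 M sucrose + 0.001 M EDTA, pH 7.2. Enzymes are assayed by literature methods, with Lowry protein. Activity is given as % of control (X ± SD, N = 6), with p from Student's t test.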

Assay [3] has as its system Rattus norvegicus. The assay is described as follows: Compound was evaluated for the hypolipidemic activity at 20 mg/kg per day orally for 14 days on protein content in rat HDL. In kind it is functional. The following applies: route oral. In short, it runs like this:
as §1

In assay [4] the test system is Mus musculus. The assay can be described thus: In Vivo effect for the hypolipidemic activity on Hepatic lipoprotein lipase in CF1 mice after 16 days administered orally at a dose of 20 mg/kg. In kind it is functional. The following applies: route oral. An outline of the steps: as §2
In assay [5] the test system is Rattus norvegicus. The assay can be described thus: Compound was evaluated for the hypolipidemic activity at 20 mg/kg per day orally for 14 days on cholesterol content in rat VLDL. It is filed as functional. The following applies: route oral. An outline of the steps: as §1
The test system of assay [6] is Mus musculus. The assay can be described thus: In Vivo effect for the hypolipidemic activity on Acetyl-CoA carboxylase in CF1 mice after 16 days administered orally at a dose of 60 mg/kg. In kind it is functional. The following applies: route oral. An outline of the steps:
as §2

In assay [7] the test system is Rattus norvegicus. The assay is described as follows: Compound was evaluated for the hypolipidemic activity at 20 mg/kg per day orally for 14 days on neutral lipids content in rat LDL. In kind it is functional. The following applies: route oral. An outline of the steps:
as §1

Assay [8] deals with Mus musculus. The assay can be described thus: Compound was evaluated for the hypolipidemic activity in CF1 male mice at a dose of 60 mg/kg orally for Serum triglyceride at 16th day. It is filed as functional. The following applies: route oral. In short, it runs like this:
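CF1 male mice dosed orally at 10–60 mg/kg per day, with 1% CMC as the vehicle control; N = 6 per group. Serum cholesterol was read on days 9 and 16 and serum triglyceride on day 16. Liver lipids were extracted on day 16 and assayed for cholesterol, triglyceride, neutral lipid, phospholipid and protein. Values are given as % of control ± SD.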

Assay [9] deals with Rattus norvegicus. The assay can be described thus: Compound was evaluated for the hypolipidemic activity in Sprague-Dawley rats at a dose of 20 mg/kg orally for Serum cholesterol at 9th day. The following applies: route oral. In kind it is functional. In short, it runs like this:
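Sprague–Dawley male rats (~350 g) received 20 mg/kg per day orally, with 1% CMC as the vehicle control; N = 6. Tail-vein blood was taken between 8:00 and 9:30 a.m. on days 9 and 16 and spun for 3 min to obtain serum. Cholesterol was measured by a modified Liebermann–Burchard reaction and triglyceride by kit. Values are % control ± SD; significance by Student's t test.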

Assay [10] has as its system Mus musculus. The assay can be described thus: Hypolipidemic activity in CF1 male mice at a dose of 20 mg/kg per day, serum triglyceride measured on the 16th day. In kind it is functional. An outline of the steps:
(§3)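 CF1 male mice (~30 g) were given 20 mg/kg per day ip at 11:00 a.m.; N = 6 per group. Tail-vein serum was collected in nonheparinized microcapillaries. Cholesterol was measured on days 9 and 16 by modified Liebermann–Burchard on duplicate 25 µL samples. Triglyceride was measured on day 16 in a separate group, duplicate 50 µL. Values are % control ± SD; Student's t test.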

Assay [11] deals with T1, 3-hydroxy-3-methylglutaryl-coenzyme A reductase (Mus musculus) (UniProt Q01237).
T1 sequence (whole entry): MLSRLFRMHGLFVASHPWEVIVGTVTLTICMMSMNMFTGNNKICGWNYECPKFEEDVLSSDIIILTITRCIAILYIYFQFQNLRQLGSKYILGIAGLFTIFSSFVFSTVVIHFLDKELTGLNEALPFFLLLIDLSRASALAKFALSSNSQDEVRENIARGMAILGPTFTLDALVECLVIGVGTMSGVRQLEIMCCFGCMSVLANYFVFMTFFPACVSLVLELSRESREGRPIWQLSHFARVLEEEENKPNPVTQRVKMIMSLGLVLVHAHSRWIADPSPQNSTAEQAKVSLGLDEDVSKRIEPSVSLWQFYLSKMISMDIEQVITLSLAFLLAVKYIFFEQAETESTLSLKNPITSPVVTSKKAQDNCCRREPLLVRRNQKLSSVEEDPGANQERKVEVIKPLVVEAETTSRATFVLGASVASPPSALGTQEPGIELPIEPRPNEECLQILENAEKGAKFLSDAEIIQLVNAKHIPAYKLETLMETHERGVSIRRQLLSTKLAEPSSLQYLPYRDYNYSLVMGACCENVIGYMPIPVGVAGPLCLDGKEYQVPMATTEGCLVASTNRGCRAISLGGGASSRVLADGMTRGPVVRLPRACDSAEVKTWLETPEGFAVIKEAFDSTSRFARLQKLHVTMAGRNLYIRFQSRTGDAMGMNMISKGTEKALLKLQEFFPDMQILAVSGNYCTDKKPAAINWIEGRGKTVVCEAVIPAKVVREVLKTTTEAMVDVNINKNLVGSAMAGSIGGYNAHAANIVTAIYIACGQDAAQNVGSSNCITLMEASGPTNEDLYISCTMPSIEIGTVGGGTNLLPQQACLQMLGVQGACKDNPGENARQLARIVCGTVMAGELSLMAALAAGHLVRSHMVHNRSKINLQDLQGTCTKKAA
The assay is described as follows: In Vivo effect for the hypolipidemic activity on HMG-CoA reductase in CF1 mice after 16 days of oral administration at a dose of 60 mg/kg. In kind it is organism-based. Details: dose 60 mg/kg. An outline of the steps:
as §2

For assay [12], the system named is Rattus norvegicus. The assay is described as follows: Compound was evaluated for the hypolipidemic activity at 20 mg/kg per day orally for 14 days on triglycerides content in rat VLDL. The following applies: route oral. It is filed as functional. An outline of the steps:
as §1

Assay [13] is filed under the species Mus musculus. The assay can be described thus: In Vitro evaluation for the CF1 liver enzyme activity on Mitochondrial citrate exchange at concentration 100 uM. In kind it is functional. In short, it runs like this: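 Mouse liver enzymes assayed in vitro on 10% homogenates of CF1 male mouse liver, with test drug added at 50–200 μM. Each enzyme follows a published procedure. Protein is measured by Lowry. Activity is given as % of untreated control (X ± SD, N = 6).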

Assay [14] has as its system Mus musculus. The assay is described as follows: Compound was evaluated for the hypolipidemic activity in CF1 male mice at a dose of 20 mg/kg orally for Serum cholesterol at 9th day. In kind it is functional. The following applies: route oral. In short, it runs like this: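 CF1 male mice received the agent orally in 1% CMC at 10–60 mg/kg per day. Tail-vein blood was taken on days 9 and 16. Serum cholesterol was measured by modified Liebermann–Burchard on duplicate 25-µL samples, and serum triglyceride on day 16 in duplicate 50-µL samples. Values are % of vehicle control, mean ± SD, N = 6; Student's t test.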

For assay [15], the system named is Rattus norvegicus. The assay can be described thus: Compound was evaluated for the hypolipidemic activity at 20 mg/kg per day orally for 14 days on cholesterol content in rat feces. It is filed as functional. The following applies: route oral. In short, it runs like this:
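Male Sprague–Dawley rats were dosed orally for 14 days. Liver, small intestine and a 24-h fecal collection were lipid-extracted. Extracts were assayed for cholesterol (modified Liebermann–Burchard), triglyceride (enzymatic kit), neutral lipids, phospholipids and protein. Values are % of 1% CMC vehicle control, mean ± SD, N = 6.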

In assay [16] the test system is Mus musculus. The assay can be described thus: Hypolipidemic activity in CF1 male mice at a dose of 20 mg/kg per day, serum cholesterol measured on the 16th day. In kind it is functional. An outline of the steps:
as §3

Consider `COc1ccc(C2C(=O)c3ccccc3C2=O)cc1` [ANISINDIONE], for which the Control was 87% in [1]; 107% in assay [2]; 107% in [3]; 82% in assay [4]; 88% in assay [5]; 97% in [6]. In addition, the Control was determined as 69% in assay [7]; 67% in [8]; 74% in assay [9]; 126% in assay [11]; 72% in assay [12]; 38% in assay [13]. Further, the figures for the Control in [14] and in assay [15] were 67% and 187%, respectively. The “Serum triglyceride, % of control” value in [10] is on record as 42%. The “Serum cholesterol, % of control” value in [16] stood at 59%.
